Assays:
KIRC-1 cells = experiment: Preanaphase spindle monopolarity, KIRC-1 cells; type: cell-based, human
How it was run: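 TP53–/– RPE-1 and KIRC-1 cells were grown in DMEM with 10% FBS, penicillin and streptomycin; KIRC-1 medium also contained 10 μM STLC. Cells on coverslips were treated overnight with increasing test-compound concentrations or DMSO. They were then methanol-fixed and stained for KIF15, tubulin and DNA. Preanaphase spindles were scored monopolar or bipolar, in triplicate with n = 100 per replicate (± SEM).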

[1] = Precipitation observed in culture media; type: physicochemical
KIF15-N420 = target: T1, KIF15-N420 (Homo sapiens, UniProt Q9NS87); experiment: ATP-dependent steady-state ATPase assay; type: biochemical; conditions: 30 μM compound, 3 μM microtubules, fit ± 95% confidence interval
T1 sequence (Q9NS87 1-420 limits assumed): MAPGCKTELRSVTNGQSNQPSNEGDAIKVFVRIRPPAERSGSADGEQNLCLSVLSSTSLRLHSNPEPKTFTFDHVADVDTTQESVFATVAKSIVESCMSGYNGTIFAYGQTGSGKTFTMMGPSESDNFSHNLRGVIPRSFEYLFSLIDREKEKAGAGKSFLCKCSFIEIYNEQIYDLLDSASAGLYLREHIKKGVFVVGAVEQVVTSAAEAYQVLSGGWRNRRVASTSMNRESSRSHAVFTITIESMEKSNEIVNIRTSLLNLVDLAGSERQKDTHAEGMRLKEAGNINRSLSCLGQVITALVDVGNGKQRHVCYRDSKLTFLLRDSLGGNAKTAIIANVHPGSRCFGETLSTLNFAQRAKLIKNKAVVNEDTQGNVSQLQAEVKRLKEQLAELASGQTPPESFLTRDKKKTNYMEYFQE
How it was run: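 KIF15-N420 ATPase measured by NADH-coupled assay, with absorbance at 340 nm followed over time at 25°C. Rates were divided by active motor concentration. ATP was varied, with microtubules held at 3 μM. Test compound was 30 μM, or an equal volume of DMSO. Michaelis-Menten fits were weighted by 1/SEM, with n = 5–7 per concentration. kcat and Km are reported as fit ± 95% confidence interval.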

KIF15-N700 = target: T2, KIF15-N700 (Homo sapiens, UniProt Q9NS87); experiment: Microtubule binding to coverslip via KIF15 in gliding assay; conditions: 1 min postdrug addition; 24 µM Munesib-1 or 100 µM Fift-IN
T2 sequence (Q9NS87 1-700 limits assumed): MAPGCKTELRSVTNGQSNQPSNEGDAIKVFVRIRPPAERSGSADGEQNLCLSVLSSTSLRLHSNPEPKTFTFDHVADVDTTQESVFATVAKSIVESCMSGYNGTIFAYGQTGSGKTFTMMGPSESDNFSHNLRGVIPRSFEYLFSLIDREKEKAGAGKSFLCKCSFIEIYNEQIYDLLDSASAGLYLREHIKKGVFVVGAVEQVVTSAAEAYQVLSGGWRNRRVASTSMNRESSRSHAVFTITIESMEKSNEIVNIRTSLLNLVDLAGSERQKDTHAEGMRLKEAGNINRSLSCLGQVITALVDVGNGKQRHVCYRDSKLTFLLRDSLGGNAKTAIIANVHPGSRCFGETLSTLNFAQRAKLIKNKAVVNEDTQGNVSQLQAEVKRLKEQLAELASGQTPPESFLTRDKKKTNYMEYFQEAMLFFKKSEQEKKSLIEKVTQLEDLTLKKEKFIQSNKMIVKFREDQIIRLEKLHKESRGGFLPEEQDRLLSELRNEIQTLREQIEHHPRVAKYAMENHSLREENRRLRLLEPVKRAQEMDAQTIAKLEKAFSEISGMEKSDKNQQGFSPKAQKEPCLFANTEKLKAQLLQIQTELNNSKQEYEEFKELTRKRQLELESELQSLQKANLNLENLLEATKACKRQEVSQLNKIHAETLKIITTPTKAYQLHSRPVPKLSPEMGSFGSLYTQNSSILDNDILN
How it was run: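 During KIF15-N700 gliding assays, microtubules bound to the coverslip were counted immediately before adding drug and after 1 min of incubation. Test compound was 24 µM or 100 µM; DMSO served as control. Results are expressed as the percentage of microtubules remaining bound.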

Eg5 = target: T3, Eg5 (Homo sapiens, UniProt P52732); experiment: Microtubule gliding assay, Eg5; type: biochemical; conditions: 24 µM Munesib-1 or 100 µM Fift-IN
T3 sequence (P52732 1-1056): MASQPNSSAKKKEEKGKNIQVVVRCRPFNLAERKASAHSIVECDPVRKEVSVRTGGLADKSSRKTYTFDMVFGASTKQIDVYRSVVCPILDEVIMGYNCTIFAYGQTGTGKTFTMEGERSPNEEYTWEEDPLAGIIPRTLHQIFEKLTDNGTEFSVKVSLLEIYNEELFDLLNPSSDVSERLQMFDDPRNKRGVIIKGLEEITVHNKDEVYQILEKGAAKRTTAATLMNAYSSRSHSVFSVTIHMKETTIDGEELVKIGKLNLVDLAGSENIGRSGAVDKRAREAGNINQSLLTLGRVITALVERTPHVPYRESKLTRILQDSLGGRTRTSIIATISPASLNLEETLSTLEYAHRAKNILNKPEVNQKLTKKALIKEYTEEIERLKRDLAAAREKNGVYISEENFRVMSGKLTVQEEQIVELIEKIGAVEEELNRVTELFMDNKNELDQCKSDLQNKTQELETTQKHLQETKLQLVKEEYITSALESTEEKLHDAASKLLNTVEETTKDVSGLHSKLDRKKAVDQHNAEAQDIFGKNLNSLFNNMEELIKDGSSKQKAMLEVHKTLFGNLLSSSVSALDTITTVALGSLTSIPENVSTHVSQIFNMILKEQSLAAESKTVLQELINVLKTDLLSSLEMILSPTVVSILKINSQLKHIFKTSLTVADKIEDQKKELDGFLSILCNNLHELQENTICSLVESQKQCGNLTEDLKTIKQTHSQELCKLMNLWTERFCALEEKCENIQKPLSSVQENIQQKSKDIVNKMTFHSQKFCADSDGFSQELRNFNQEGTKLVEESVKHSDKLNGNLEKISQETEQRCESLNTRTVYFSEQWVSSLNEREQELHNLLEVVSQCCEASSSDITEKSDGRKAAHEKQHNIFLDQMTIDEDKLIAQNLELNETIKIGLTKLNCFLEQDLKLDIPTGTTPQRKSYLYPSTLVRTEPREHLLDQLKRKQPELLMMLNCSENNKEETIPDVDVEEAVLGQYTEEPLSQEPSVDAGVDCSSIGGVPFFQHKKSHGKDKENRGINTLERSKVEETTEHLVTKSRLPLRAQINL
How it was run: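 Gliding assays with other motors used His6-Eg5, His6-EGFP-HSET or K560 (truncated kinesin-1), with test compound at 24 µM or 100 µM. Frames were captured every 5 s for 1 min at 100×. Velocity was the distance travelled in 1 min, from ≥15 microtubules at each of three locations (n ≥ 50 per slide).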

- solubility observation [1]: often precipitated in culture media
- kcat, ATP-dependent ATPase (KIF15-N420): 2.6 ± 0.4 s^–1
- microtubules remaining bound to the coverslip via KIF15 (KIF15-N700): little effect on binding
- inhibition of microtubule gliding, Eg5 (Eg5): neither substantially inhibited
Structure (SMILES): COC(=O)c1ccc2c(c1)N(C)S(=O)(=O)c1cnc(SC)nc1-2 [Munesib-1, Methyl 6-methyl-2-(methylthio)-6H-benzo[c]pyrimido[4,5-e][1,2]thiazine-8-carboxylate 5,5-dioxide]
- effect on monopolar spindles compared with Fift-IN (KIRC-1 cells; 75 μM): comparatively modest
- monopolar spindles (KIRC-1 cells; 75 μM): less than 70%
- monopolarity index relative to cells treated with DMSO (KIRC-1 cells; increasing concentrations): concentration-dependent increase
